Compound activity: PubChem BioAssay, several laboratories
Only some compounds are listed: those with a hit (about 2.9% of all), similar ones and a draw of the others.
A3G deaminase = APOBEC3G (human) deaminase inhibition | 330,000 compounds, 0.28% hits | inhibition, % at 20 µM | AID 493012 | Q9HC16 | recombinant A3G, ssDNA deamination FAM/TAMRA fluorescence;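 active = inhibition of at least 40% at 20 µM, with no more than 30% in the related APOBEC3A deaminase screen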
Target sequence (Q9HC16 whole entry, looked up): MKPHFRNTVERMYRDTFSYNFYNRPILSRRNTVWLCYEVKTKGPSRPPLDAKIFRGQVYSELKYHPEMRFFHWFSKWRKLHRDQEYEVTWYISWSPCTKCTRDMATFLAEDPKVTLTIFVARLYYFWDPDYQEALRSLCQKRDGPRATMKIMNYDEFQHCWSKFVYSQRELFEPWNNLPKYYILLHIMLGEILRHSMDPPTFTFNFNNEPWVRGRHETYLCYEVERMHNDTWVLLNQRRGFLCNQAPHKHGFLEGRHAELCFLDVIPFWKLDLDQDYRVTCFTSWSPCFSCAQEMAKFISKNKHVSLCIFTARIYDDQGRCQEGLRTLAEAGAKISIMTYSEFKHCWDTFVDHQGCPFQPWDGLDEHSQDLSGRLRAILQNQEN
PRMT1 FP inh = blocks human protein arginine methyltransferase 1. recombinant PRMT1, activity-based probe fluorescence polarization. inhibition, % at 2.79 µM. 370,000 compounds, 1.3% hits;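 active = inhibition above about 21% made by adding two undisclosed values, limit read from the data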
Target sequence (Q99873 whole entry, looked up): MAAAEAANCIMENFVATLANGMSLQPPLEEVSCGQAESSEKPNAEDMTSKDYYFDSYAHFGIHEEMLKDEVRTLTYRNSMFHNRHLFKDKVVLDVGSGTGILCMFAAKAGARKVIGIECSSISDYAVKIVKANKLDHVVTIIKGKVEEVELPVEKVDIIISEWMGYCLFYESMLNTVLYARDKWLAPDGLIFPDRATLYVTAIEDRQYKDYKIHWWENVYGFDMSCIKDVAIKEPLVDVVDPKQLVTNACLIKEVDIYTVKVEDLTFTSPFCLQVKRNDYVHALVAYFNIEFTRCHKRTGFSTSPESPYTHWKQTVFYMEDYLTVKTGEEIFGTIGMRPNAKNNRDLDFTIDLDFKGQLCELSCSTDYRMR
A3A deaminase = human APOBEC3A DNA deaminase inhibition | recombinant A3A, FAM/TAMRA ssDNA deamination fluorescence | 330,000 compounds, 0.41% hits | AID 493011 | P31941 | inhibition, % at 20 µM;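 active = at least 40% inhibition at 20 µM here, with at most 30% in a related deaminase screen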
HCV NS3 hel inh = inhibitors of Hepatitis C virus NS3 helicase; NS3 helicase DNA unwinding, Cy5 molecular beacon fluorescence; inhibition, % at 10.9 µM; 290,000 compounds, 0.56% hits; AID 1800;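 active = inhibition above the mean of all tested compounds plus 3 SD, set per campaign, cut at about 35% in these data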
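Material: hepatitis C virus NS3 helicase domain fragment enzyme; measured by: Cy5 fluorescence, 0 and 60 min reads; control set: DMSO and thioflavine S; incubation: 60 min unwinding reaction at 25 °C after ATP addition; read-out basis: % inhibition from 60/0 min fluorescence ratio, DMSO 0%, thioflavine S 100%; repeats: singlicate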
HCV core dimer = blocks dimerization of HCV core protein; TR-FRET GST/Flag-core106 dimerization, 1536-well; inhibition, % at 5 µM; 300,000 compounds, 0.33% hits; AID 1899;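 active = inhibition above the mean of all tested compounds plus 3 SD, set per screening campaign, cut at about 45% in these data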
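System: GST-tagged and Flag-tagged HCV core protein residues 1-106 / Input: core106 proteins, GST 13.5 nM and Flag 17 nM / Buffer or medium: KF-containing HEPES buffer, pH 7.45, DTT, CHAPS, BSA / Probe or stimulus: Eu-anti-GST and XL665-anti-Flag labelled anti-tag antibodies / Schedule: 4 h, 22.5 °C incubation / Technique: TR-FRET 671 and 617 nm emission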
ABHD5 PLIN5 PPI = ABHD5-PLIN5 protein interaction inhibition | Q00G26+Q8WTS1 | Split G. princeps luciferase complementation, luminescence, 4 h | inhibition, % at 4 µM | 360,000 compounds, 0.78% hits | AID 602281;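 active = inhibition above the mean inhibition across every tested compound plus 3 SD, cut at about 22% in these data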
PRMT1 confirm = PRMT1 (human) inhibition, FP confirmation; shares compounds with PRMT1 FP inh; recombinant His-PRMT1, activity-based probe fluorescence polarization; inhibition, % at 2.79 µM; 3,300 compounds, 42% hits; AID 687036;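 active = mean inhibition across replicates above the hit cutoff derived for the earlier primary screen, cut at about 22% in these data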
A number is an active result.

`COc1ccc(NS(=O)(=O)c2ccc(F)c(Cl)c2)cn1` gave A3G deaminase inactive, PRMT1 FP inh 37, A3A deaminase inactive, HCV NS3 hel inh inactive, HCV core dimer inactive, ABHD5 PLIN5 PPI inactive and PRMT1 confirm inactive.
COc1ccc(-c2nc3ccc(Cl)cn3c2Cc2ccccc2)cc1OC was read as PRMT1 FP inh inactive and ABHD5 PLIN5 PPI inactive.
Screening S=c1[nH]nc(-c2cccnc2)n1C1CCCCC1 returned A3G deaminase inactive, PRMT1 FP inh inactive, A3A deaminase inactive, HCV NS3 hel inh inactive, HCV core dimer inactive and ABHD5 PLIN5 PPI inactive.
`O=C(COC(=O)/C=C/c1ccc(OC(F)F)cc1)NC1CCCCCC1` gave A3G deaminase inactive, PRMT1 FP inh inactive, A3A deaminase inactive and ABHD5 PLIN5 PPI inactive.
`O=C(NNc1nc(-c2ccccc2)cs1)c1ccco1` gave A3G deaminase inactive, PRMT1 FP inh 42, A3A deaminase inactive, HCV NS3 hel inh inactive, HCV core dimer inactive, ABHD5 PLIN5 PPI inactive and PRMT1 confirm inactive.
O=C(OCC(=O)N1CCCCC1)c1cc2ccccc2cc1O was read as A3G deaminase inactive, PRMT1 FP inh inactive, A3A deaminase inactive, HCV NS3 hel inh inactive, HCV core dimer inactive and ABHD5 PLIN5 PPI inactive.
For COc1ccccc1NC(=O)CSC1=NCCN1 the results were PRMT1 FP inh 31, HCV NS3 hel inh inactive, HCV core dimer inactive, ABHD5 PLIN5 PPI inactive and PRMT1 confirm inactive.
Screening CCCOc1ccc(N2C(=O)CC(SCCc3nc4ccccc4[nH]3)C2=O)cc1 (centres undefined) returned A3G deaminase inactive, PRMT1 FP inh inactive, A3A deaminase inactive, HCV NS3 hel inh inactive, HCV core dimer inactive and ABHD5 PLIN5 PPI inactive.
For O=c1[nH]c(=S)[nH]c2c1C(c1ccc(Cl)cc1)OC(C1CCCCC1)C2 (centres undefined) the results were PRMT1 FP inh inactive and ABHD5 PLIN5 PPI inactive.
`CCCOc1ccc(NC(=O)CC2Nc3ccccc3NC2=O)cc1` (centres undefined) gave A3G deaminase inactive, PRMT1 FP inh inactive, A3A deaminase inactive, HCV NS3 hel inh inactive, HCV core dimer inactive and ABHD5 PLIN5 PPI inactive.
COc1cc(C(=O)NCc2nnc(SCC(=O)Nc3nc4ccccc4s3)o2)cc(OC)c1OC was read as A3G deaminase inactive, PRMT1 FP inh 65, A3A deaminase inactive, HCV NS3 hel inh inactive, HCV core dimer inactive, ABHD5 PLIN5 PPI inactive and PRMT1 confirm inactive.
`CS(=O)(=O)N(CC(=O)NCCc1ccccc1)C1CCCCC1` gave A3G deaminase inactive, PRMT1 FP inh inactive, A3A deaminase inactive, HCV NS3 hel inh inactive, HCV core dimer inactive and ABHD5 PLIN5 PPI inactive.
`O=C(NC1CCN(Cc2ccccc2)CC1)c1cccc(S(=O)(=O)Nc2ccc(SC(F)F)cc2)c1` gave A3G deaminase inactive, PRMT1 FP inh 41, A3A deaminase inactive, ABHD5 PLIN5 PPI inactive and PRMT1 confirm 58.
COc1ccc(CN2C(=O)Cc3c2nc(N)c2c(N)nc(N4CCOCC4)c(C#N)c32)cc1 was read as A3G deaminase inactive, PRMT1 FP inh 25, A3A deaminase inactive, HCV NS3 hel inh inactive, HCV core dimer inactive, ABHD5 PLIN5 PPI inactive and PRMT1 confirm inactive.
Screening CC(C)NC(=O)c1sc2nc(-c3cccs3)cc(-c3cccs3)c2c1N returned A3G deaminase inactive, PRMT1 FP inh 30, A3A deaminase inactive, HCV NS3 hel inh inactive, HCV core dimer inactive and PRMT1 confirm inactive.
`COc1ccc(CCNC(=O)CCc2cc(OC)c(OC)c(OC)c2)cc1OC` gave A3G deaminase inactive, PRMT1 FP inh inactive, A3A deaminase inactive, HCV NS3 hel inh inactive, HCV core dimer inactive and ABHD5 PLIN5 PPI inactive.
COc1ccccc1/C=C\C=N\n1c(-c2ccc(Cl)cc2)n[nH]c1=S was read as A3G deaminase inactive, PRMT1 FP inh inactive, A3A deaminase inactive, HCV NS3 hel inh inactive, HCV core dimer inactive and ABHD5 PLIN5 PPI inactive.
Screening Nc1cc(S(=O)(=O)O)cc2ccc(S(=O)(=O)O)cc12 returned PRMT1 FP inh 35, ABHD5 PLIN5 PPI inactive and PRMT1 confirm inactive.
Screening Cc1cc(O)c(C2=Nc3ccccc3SC(c3ccc(Cl)cc3)C2)c(=O)o1 (centres undefined) returned A3G deaminase inactive, PRMT1 FP inh 37, A3A deaminase inactive, HCV NS3 hel inh inactive, HCV core dimer inactive, ABHD5 PLIN5 PPI inactive and PRMT1 confirm inactive.
Screening CCN1CCN(C(=S)c2ccc([N+](=O)[O-])cc2)CC1 returned A3G deaminase inactive, PRMT1 FP inh 34, A3A deaminase inactive, HCV NS3 hel inh inactive, HCV core dimer inactive, ABHD5 PLIN5 PPI inactive and PRMT1 confirm 35.
CN(C(=O)CNC(=O)c1ccccc1OCC(=O)Nc1ccc(I)cc1)c1ccccc1 was read as PRMT1 FP inh 31 and PRMT1 confirm inactive.
CN(C)CCN(C(=O)c1ccc2c(c1)OCCO2)c1nc2ccc(Cl)cc2s1 was read as A3G deaminase inactive, PRMT1 FP inh inactive, A3A deaminase inactive, HCV NS3 hel inh inactive, HCV core dimer inactive and ABHD5 PLIN5 PPI inactive.
Screening CCN(CC(=O)NCc1cccs1)c1ccc(S(=O)(=O)N2CCN(C)CC2)cn1 returned A3G deaminase inactive, PRMT1 FP inh inactive, A3A deaminase inactive, HCV NS3 hel inh inactive, HCV core dimer inactive and ABHD5 PLIN5 PPI inactive.
For CN(CCO)c1nc(N)c2c(N)nc3c(c2c1C#N)CC(=O)N3Cc1cccs1 the results were A3G deaminase inactive, PRMT1 FP inh 27, A3A deaminase inactive, HCV NS3 hel inh inactive, HCV core dimer inactive, ABHD5 PLIN5 PPI inactive and PRMT1 confirm inactive.
For CC[n+]1c(/C=C(\C)SC)sc2ccccc21 the results were A3G deaminase inactive, PRMT1 FP inh 34, A3A deaminase inactive, HCV NS3 hel inh inactive, HCV core dimer inactive, ABHD5 PLIN5 PPI inactive and PRMT1 confirm inactive.
For CCCNC(=O)c1ccccc1NC(=O)c1ccccc1N(C)S(C)(=O)=O the results were A3G deaminase inactive, PRMT1 FP inh inactive, A3A deaminase inactive, HCV NS3 hel inh inactive, HCV core dimer inactive and ABHD5 PLIN5 PPI inactive.
`COc1ccc(C(=O)/C=C/C(=O)N(CC(=O)NC2CCCCC2)Cc2cccs2)c(O)c1` gave A3G deaminase inactive, PRMT1 FP inh 38, A3A deaminase inactive, HCV NS3 hel inh inactive, HCV core dimer inactive, ABHD5 PLIN5 PPI 70 and PRMT1 confirm 65.
Screening O=C1N(c2ccccc2)CC2C(c3ccccc3)C(c3ccccc3)N3CCCC123 (centres undefined) returned PRMT1 FP inh inactive.
For CNC(C)C#Cc1ccc2oc3cccc(OC)c3c(=O)c2c1 (centres undefined) the results were A3G deaminase inactive, PRMT1 FP inh inactive, A3A deaminase inactive, HCV NS3 hel inh inactive, HCV core dimer inactive and ABHD5 PLIN5 PPI inactive.
